In the library only some 0.74% were active in any assay of this set; here they are far more common.
Tn6 DDE FP: inhibitors of Tn6 peptide binding to human fibrin DD(E). 370,000 compounds, 0.21% hits. inhibition, % at 8.3 µM. Fibrin DD(E) TRITC-Tn6 fluorescence polarization displacement. P02675;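 active = inhibition above a per-campaign cutoff: mean of compounds within control limits plus 3 SD, cut at about 15% in these data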;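 also: 0% = median of all compound wells on the plate and 100% = blocking peptide control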
Tn7 DDE FP: inhibitors of Tn7 peptide binding to human fibrin DD(E) | P02675 | FP displacement of FITC-Tn7 peptide from fibrin DD(E); 0% = median of compound wells per plate | inhibition, % at 8.3 µM | 370,000 compounds, 0.13% hits | AID 720508;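 active = inhibition above the mean of compounds falling within the control limits plus 3 SD of them, cut at about 14% in these data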;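 also: 0% = plate median of compound wells and 100% = 10 µM Aha-Tn7 peptide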
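Also added: labelled Tn7 tracer, 0.1 µM; Assay system: human fibrin DD(E) protein; Amount: 2 µM fibrin DD(E); Schedule: 10 min compound pre-incubation, 3 h probe incubation at room temperature; Repeats: one replicate per compound; Read-out basis: percent inhibition; Measured by: fluorescence polarization of the labelled Tn7 tracer.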
ASAP1 inh: ASAP1 ArfGAP inhibition. inhibition, % at 16.5 µM. ASAP1-stimulated ARF1 GTP hydrolysis, GDP FP detection. 360,000 compounds, 0.19% hits. Q9ULH1. AID 624377; in the data active = inhibition above about 25%;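 also: 0% = vehicle with enzyme and substrate and 100% = no enzyme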
Target sequence (Q9ULH1 325-724 limits assumed): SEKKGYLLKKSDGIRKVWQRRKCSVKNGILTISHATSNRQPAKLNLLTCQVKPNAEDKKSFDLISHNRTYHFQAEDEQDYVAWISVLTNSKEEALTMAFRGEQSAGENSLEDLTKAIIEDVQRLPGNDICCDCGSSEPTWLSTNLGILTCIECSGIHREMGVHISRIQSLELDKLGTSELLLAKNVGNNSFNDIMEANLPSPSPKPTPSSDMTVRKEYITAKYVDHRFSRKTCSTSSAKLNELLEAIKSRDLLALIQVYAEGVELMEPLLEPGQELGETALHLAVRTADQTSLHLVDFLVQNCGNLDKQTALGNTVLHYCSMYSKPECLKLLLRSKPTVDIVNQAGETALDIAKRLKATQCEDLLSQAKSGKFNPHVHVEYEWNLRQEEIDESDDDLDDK
ARFGAP1 inh: inhibits rat ARF GTPase activating protein 1 | Q62848 | Arfgap1-stimulated ARF1 GTP hydrolysis, GDP FP detection | inhibition, % at 16.5 µM | 360,000 compounds, 0.26% hits;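 active = inhibition above a per-plate limit, mean inhibition of low control wells plus 3 SD, cut at about 25% in these data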;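 also: 0% = DMSO wells with enzyme and 100% = wells lacking Arfgap1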
Target sequence (Q62848 1-136 limits assumed): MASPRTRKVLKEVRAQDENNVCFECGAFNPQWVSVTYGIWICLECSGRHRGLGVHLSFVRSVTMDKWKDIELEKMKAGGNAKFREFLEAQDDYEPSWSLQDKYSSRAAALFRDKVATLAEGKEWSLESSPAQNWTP
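Material: rat Arfgap1 GAP domain (His6, aa 1-136), purified enzyme. Also added: human ARF1(Δ1-17)-GTP substrate. Compound dosing: 16.5 µM single point, 1.26% DMSO. Timing: enzyme reaction 120 min at 25 °C after 20 min preincubation. Signal: GDP detection by fluorescence polarization. Read-out basis: percent inhibition of GAP-stimulated GDP formation, scaled between DMSO and no-Arfgap1 medians.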
DDE Tn6 FP ctr: counter-screen hit for Tn6 peptide-fibrin DD(E) binding disruption. shares compounds with Tn6 DDE FP. TRITC-Tn6 fluorescence polarization displacement; 0% = median of compound wells, not DMSO. inhibition, % at 8.3 µM. 680 compounds, 2% hits;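 active = inhibition above the mean of test compounds lying between the control limits plus 3 SD of those, cut at about 14% in these data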;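 also: 0% = median of compound wells and 100% = wells with Aha-Tn7 blocking peptide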
Tn6 DDE conf: confirmation of inhibitors of Tn6 binding to human fibrin DD(E) | inhibition, % at 8.3 µM | FP displacement of TRITC-Tn6 peptide from DD(E); 0% = per-plate median of test wells | AID 720631 | shares compounds with Tn6 DDE FP | 680 compounds, 10% hits;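 active = inhibition above the mean of compounds lying within the control limits plus 3 SD, cut at about 16% in these data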;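 also: 100% = high control wells holding a competing inhibitor peptide at 10 µM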
Numbers without * were called inactive; . = no result given.

SMILES	Tn6 DDE FP	Tn7 DDE FP	ASAP1 inh	ARFGAP1 inh	DDE Tn6 FP ctr	Tn6 DDE conf
CCC(CC)C(=O)c1c[nH]c(C(=O)NCc2ccccc2OC)c1	-9	3	15	5	.	.
COC(=O)C[C@@H]1CC[C@H]2[C@@H](COc3ccc(NC(=O)c4cc(C)on4)cc3C(=O)N2C)O1	6	-2	.	.	.	.
N#C/C(=C/C1=C(N2CCOCC2)C(=C/c2ccc(Cl)cc2Cl)/CC1)C(=O)Nc1ccccc1F	156*	4	3	-3	0	11
O=C(CCCN=C1NS(=O)(=O)c2ccccc21)OCC(=O)c1ccccc1	-4	1	-11	-2	.	.
Cc1cc(C)n2c(Nc3c(C)cccc3C)c(-c3ccccn3)nc2n1	16*	6	6	-3	4	2
COC(=O)c1ccc2c(c1)C(C)(C)C(/C=C/c1ccc(O)cc1)=[N+]2C	64*	-28	3	-10	-44	-25
Cc1ccc(C)c(-n2nnnc2SCC(=O)NNC(=O)c2ccco2)c1	20*	5	-1	-13	-3	-5
C=CCn1c(CC#N)nnc1N1CCOCC1	16*	5	-1	-5	3	1
O=C(COC(=O)CCCCCN=C1NS(=O)(=O)c2ccccc21)Nc1ccc(Cl)c(Cl)c1	29*	1	12	9	7	5
CCOc1ccc(OCC(=O)Nc2ccc(N3CCCCC3)cc2)cc1	-8	4	-3	23	.	.
C[C@@H]1CN([C@H](C)CO)C(=O)c2cc(Br)cnc2O[C@H]1CN(C)C(=O)c1ccc(F)cc1	-5	5	-7	-7	.	.
N=c1c2c(ccn1CCCc1ccccc1)Oc1ccc3ccccc3c1C2c1ccccc1 (centres undefined)	-5	8	.	.	.	.
C[C@@H]1CN([C@@H](C)CO)C(=O)CCCn2cc(nn2)CO[C@H]1CN(C)C(=O)Nc1ccc(C(C)(C)C)cc1	5	4	-13	-1	.	.
COC(=O)[C@]12C[C@H](CC(=O)NCc3cccc(C(F)(F)F)c3)C(=O)N(Cc3ccco3)C1=C[C@H](C(C)(C)C)O[C@@H]2C	4	-2	.	.	.	.
Oc1ccc2ccccc2c1CNc1ccccc1	0	7	-5	2	.	.
CCCCOC(=O)CCN1C(=O)/C(=C/c2ccccc2)SC1=S	-9	4	.	.	.	.
CC(C1CC1)N(Cc1ccccc1)C(=O)NC(=O)c1ccccc1 (centres undefined)	18*	0	-2	12	0	1
Cc1noc(C)c1NC(=O)N(C)C[C@@H]1OCc2cn(nn2)CCCC(=O)N([C@@H](C)CO)C[C@H]1C	4	2	3	-3	.	.
O=C(O)CCCNc1cc(N2CCN(C(=O)c3ccco3)CC2)c2noc3c2c1C(=O)c1ccccc1-3	32*	-1	13	14	-9	58*
Cc1ccc(C(=O)C2CCN(CC(=O)NCc3cccs3)CC2)cc1	-7	-1	.	.	.	.
COC(=O)c1cc2c(c3c4cc(OC)ccc4n(S(=O)(=O)c4cccc(C)c4)c13)C(=O)N(Cc1ccccc1OC)C2	-3	2	-11	14	.	.
Cc1cc(Br)ccc1SCC(=O)OCC(=O)NCc1ccco1	15*	1	-4	-2	0	-1
CCCC(=O)Nc1cc(OC)c(NC(=S)Nc2ccc(CC)cc2)cc1OC	36*	4	-8	-18	4	3
O=C(NC(c1ccc(Cl)cc1)c1ccccn1)C1CCN(CCOc2ccc(Cl)cc2Cl)CC1 (centres undefined)	-4	0	-6	11	.	.
CCN(CC)c1ccc2cc(C(N)=O)c(=O)oc2c1	20*	-8	-16	-2	1	0
SMILES	Tn6 DDE FP	Tn7 DDE FP	ASAP1 inh	ARFGAP1 inh	DDE Tn6 FP ctr	Tn6 DDE conf
Nc1ccn(C2OC(CO)C(O)C2O)c(=O)n1 (centres undefined)	2	-1	-10	-1	.	.
Cc1nc2ccccc2n1-c1nc(-c2ccco2)cc(C(F)(F)F)n1	18*	0	13	-5	-3	-5
CN1C(=O)[C@H]2[C@@H](c3ccc(C(F)(F)F)cc3)N[C@]3(CCCN(CC4CCCCC4)C3=O)[C@H]2C1=O	16*	1	-9	5	4	3
Cc1cc2cc(CNS(=O)(=O)c3ccccc3)ccc2n1C	60*	8	0	4	2	5
c1ccc(-c2ccc(C3CCCN3)cc2)cc1 (centres undefined)	16*	3	1	-8	0	-2
O=C(CSc1nc2ccc(Nc3nc(N4CCOCC4)nc(N4CCOCC4)n3)cc2s1)Nc1ccccc1	8	4	-1	0	.	.
O=c1ccc2c(-c3ccccc3)c3ccc(O)cc3oc-2c1	68*	-7	-8	-17	53*	38*
COc1ccc(NC(=O)N(C)C[C@@H]2OCc3ccccc3-c3c(n(C)c4ccccc34)C(=O)N([C@H](C)CO)C[C@H]2C)c(OC)c1	17*	-6	8	-2	-4	-5
COc1cc(OC)cc(-c2c(-c3ccc(F)cc3)c3cc(-c4ccc5c(c4)OCCO5)ccc3n2C)c1	53*	-1	3	2	-8	-6
COC(=O)[C@]12C=CCN1[C@H](c1ccc(C(F)(F)F)cc1)c1c(c3ccccc3n1S(=O)(=O)c1ccc(C)cc1)C2	17*	-9	.	.	2	4
COc1ccc(Cl)cc1NC(=O)Cn1c(=O)oc2ccccc21	4	1	2	21	.	.
Cc1ccc(OCC(=O)Oc2cccc(C)c2C)cc1	-7	-2	-9	10	.	.
CC1(OC(=O)c2ccco2)C(=O)C=C2C=C(C3CC3)OC=C2C1=O (centres undefined)	28*	-2	0	-5	5	18*
COCCN1C(=O)[C@H]2C[C@@]13O[C@H](C1CCCCC1)N=C3CC1c3ccccc3C[C@@]12C (some centres undefined)	8	-3	-6	1	.	.
CC(Oc1ccc2c(c1)c1ccnc3c4ccccc4c(=O)n2c13)C(=O)NCCN1CCOCC1 (centres undefined)	36*	-1	2	6	4	8
COC(=O)[C@]12C[C@H](CC(=O)NCc3cccs3)C(=O)N(CCc3ccc(OC)c(OC)c3)C1=C[C@H](C(C)(C)C)O[C@@H]2C	-5	-2	-18	6	.	.
Cc1ccc(NC(=O)COC(=O)c2ccc(NC(=O)CC#N)cc2)cc1S(=O)(=O)N1CCOCC1	20*	2	-5	-3	-2	-7
c1cc(CNc2ccc3c(c2)OCO3)ccn1	16*	6	-24	-1	-1	-3
C[C@H](CO)N1C[C@H](C)[C@H](CN(C)C(=O)Nc2cccc(F)c2)OCc2cnnn2CCCC1=O	-3	0	-4	5	.	.

Screening results as filed in PubChem.
